PKA kinase inh – inhibitors of human protein kinase A. P17612. PKA Kemptide phosphorylation, Kinase-Glo ATP luminescence. inhibition, % at 6 µM. hit rate 0.1% among 65,000;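 active means inhibition above the screen-wide mean inhibition plus 3 SD, cut at about 21% in these data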
JNK3 inh – blocks human JNK3 kinase activity; P53779; purified JNK3 kinase activity, HTS; inhibition, % at 8 µM; hit rate 0.61% among 60,000; AID 746; in the data active means inhibition above about 17%;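 further: 0% = DMSO and 100% = reference inhibitor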
RORa activator – activates the human nuclear receptor RORA. CHO-K1 Gal4-RORA LBD luciferase reporter, luminescence; percent increase over mock-subtracted basal signal. activation, % at 10 µM. hit rate 1.5% among 65,000;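 active means activation above the mean of all tested compounds plus 3 SD, cut at about 49% in these data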;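 further: 0% = DMSO-treated RORA cells and 100% = added signal equal to DMSO minus mock-transfected cells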
ROCK2 inh – ROCK2 (human) kinase inhibition; O75116; inhibition, % at 6 µM; AID 604; hit rate 0.35% among 60,000; purified ROCK2, Kinase-Glo ATP depletion luminescence;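 active means inhibition above the screen-wide mean inhibition plus 3 SD, cut at about 18% in these data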;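 further: plate controls were DMSO wells for no effect and Y-27632 control wells after no-enzyme background subtraction for full effect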
MT1-MMP txn act – activates MT1-MMP transcription | HT1080 MT1-MMP promoter luciferase reporter, luminescence, overnight; stronger effect = higher value | activation factor at 10 µM | hit rate 0.16% among 86,000;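 active means activation factor of at least 2 for MT1-MMP transcription at 10 µM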
SF1 activator – activates the human nuclear receptor SF-1 | AID 522 | activation, % at 10 µM | Q13285 | hit rate 1.9% among 65,000 | CHO-K1 Gal4-SF-1 LBD luciferase reporter; % increase over DMSO SF-1-specific signal;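 active means activation above the mean activation of all tested compounds plus 3 SD, cut at about 50% in these data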
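material = CHO-K1 cells with Gal4–hSF-1 LBD chimera plus Gal4-driven luciferase | compound = 10 µM single point, 1% DMSO | incubation = 20 h compound exposure at 37 °C after 1 h cell settling | measured by = SteadyLite luciferase luminescence | evaluation = percent activation relative to DMSO median and mock-transfected background | control set = DMSO negative control and −SF1 background wells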
An asterisk follows results filed as active; . = no result shown. The list is not random: actives were taken first. Their share in the collection is about 2.5%.

SMILES	PKA kinase inh	JNK3 inh	RORa activator	ROCK2 inh	MT1-MMP txn act	SF1 activator
O=C(Nc1ccc(Cl)cn1)c1ccc2ccccc2n1	.	.	.	.	1.5	.
O=C(Nc1ccc(N2CCOCC2)c(Cl)c1)c1ccco1	4.8	-4.5	23.7	1.8	1.1	46.5
O=C1OC(c2ccccc2)=C/C1=C/N1CCCCC1	10.8	-15.9	71.4*	3.6	1.5	21.6
CCCCCCCc1nc2c(=O)[nH]c3ccccc3c2o1	.	.	.	.	0.8	.
c1ccc2c(-c3ccncc3)c[nH]c2c1	65.3*	-4.1	11.7	89.4*	1.1	12.9
Cc1ccc(-n2ncc3c(=O)n(CC#N)cnc32)cc1C	8.4	4.6	26.5	-0.6	1.4	12.8
COC(=O)c1ccc(C(NC(=O)OCc2ccccc2)/C(I)=C/[C@@H](C)C(=O)NCc2cc(C)n(C)n2)cc1 (stereo not given in full)	.	.	.	.	1.1	.
CN(C)c1ccc(NC(=O)Nc2cccc(Cl)c2)cc1	-2.0	-16.8	2.7	-0.2	1.4	64.2*
Cn1nc(-c2ccc(Cl)cc2)c2cc(C(=O)NCCCN3CCCC3)sc21	5.3	-2.6	10.6	3.5	1.4	56.0*
CCOC(=O)CSc1nc2c(sc3ccccc32)c(=O)n1CCCN1CCOCC1	6.0	24.0*	-2.2	0.1	1	-2.7
CCOC(=O)Cn1c(CN(Cc2ccccc2)Cc2ccccc2)nc2c1c(=O)n(C)c(=O)n2C	2.6	-3.5	2.7	4.9	1.2	-28.4
Cn1c(-c2ccc(C(C)(C)C)cc2)n[nH]c1=S	7.5	-4.6	46.3	3.1	1.4	2.5
O=C(NC1CCCCC1)C(c1ccc(O)cc1)N(CC1CCCO1)C(=O)C1COc2ccccc2O1 (stereo not given)	.	.	.	.	1.2	.
O=C1c2ccccc2C(=O)C1c1ccncc1	-5.7	50.7*	31.6	-0.5	0.6	1.2
COc1ccc(-c2coc3cc(OC)cc(O)c3c2=O)cc1	.	.	.	.	1.7	.
Cc1ccc2oc(=O)c3cc(C(=O)N4CCN(c5ncccn5)CC4)sc3c2c1	1.2	7.0	-13.3	1.5	1	-7.0
CCCCCCc1ccc(-c2ncc(N)cn2)cc1	11.7	-0.8	50.2*	3.5	0	58.6*
CCOc1cccc(-c2nnc3n2N=C(c2cc(OC)ccc2OC)CS3)c1	-5.5	.	61.1*	.	.	46.2
O=C(Nc1cccc(Cl)c1)N1CCCC1	.	.	.	.	1.1	.
O=C(CN1CCN(c2ncccn2)CC1)N1CCN(C(c2ccccc2)c2ccccc2)CC1	8.6	.	8.7	.	.	1.4
Cc1c(C(=O)N2CCOCC2)sc2nc(-c3ccccc3)cn12	11.5	0.3	58.1*	7.4	1.7	82.4*
COC(=O)c1ccc(C(/C=C/[C@@H](C)CO)NC(=O)OCc2ccccc2)cc1 (stereo not given in full)	.	.	.	.	1.2	.
Cc1nc2ccc(NC(=O)c3ccc(Cl)s3)cc2s1	5.8	6.7	80.5*	5.4	1.5	76.0*
CNC(=O)c1sc2nc(-c3ccc(OC)cc3)cn2c1C	6.4	-8.4	62.5*	1.7	1.3	26.9
Cc1nn(-c2ccccc2)c(Cl)c1C1C(C#N)=C(N)OC2=C1C(=O)CCC2 (stereo not given)	5.8	.	-23.0	.	1.1	-10.8
SMILES	PKA kinase inh	JNK3 inh	RORa activator	ROCK2 inh	MT1-MMP txn act	SF1 activator
CCCSc1nnc(-c2ccccc2N)c(=O)[nH]1	1.7	3.8	42.9	2.2	1.3	45.1
COc1ccc(C(=O)Nc2cccc(OC)c2)cc1	-3.3	5.1	46.3	-7.7	1	81.2*
COC(=O)CCc1c(C)nc(N)[nH]c1=O	.	.	.	.	1	.
Cc1ccc(-n2ncc3c2ncn2c(-c4ccncc4)nnc32)cc1	7.6	-1.1	23.2	1.0	1.3	-4.2
Cc1nc2ccc(NC(=O)c3ccc(Cl)c(NC(=O)c4cccs4)c3)cc2s1	.	.	.	.	1.3	.
Cc1ccc2oc(-c3ccc(NC(=O)CC(C)C)cc3)nc2c1	9.4	3.0	55.2*	6.3	1.3	43.9
O=C(NCCN1CCOCC1)c1noc2c1CCc1ccccc1-2	-1.2	0.0	76.9*	-1.7	1.7	40.7
CNS(=O)(=O)c1ccc(Oc2ccc(S(=O)(=O)NC)cc2)cc1	9.1	5.2	-21.4	6.4	1	-16.3
NC(=O)c1c(NC(=O)C2CCCO2)sc2c1CCC2 (stereo not given)	12.1	31.1*	9.0	5.4	1.3	10.6
Cc1cc(C(=O)CNCc2ccco2)c(C)n1-c1ccc(F)cc1	0.3	-2.3	69.7*	1.6	0.8	52.9*
O=C(CSc1ncc(-c2ccc(F)cc2)[nH]1)Nc1cccc(O)c1	9.1	-1.0	-2.0	24.9*	1.1	-6.8

Compound activity as filed in PubChem BioAssay.
